Laboratory results published in article PMC3428230 (ChemMedChem, 2011).
Where two headings read alike, the source gives them in different places. Values belong to the molecule of their own block, whether it stands above or below them.

Columns and labels:
human GSK-3β = human GSK-3β (Homo sapiens, UniProt P49841); test: In vitro GSK-3β inhibition: phosphorylation of primed substrate; type: biochemical
15 kinases = test: Selectivity studies against 15 kinases; type: biochemical; settings: 15 kinases (Supporting Information)
C57BL/6J male mice [1] = test: Amphetamine–chlordiazepoxide locomotor hyperactivity procedure; type: in vivo
C57BL/6J male mice [2] = test: Prepulse inhibition of the acoustic startle response; type: in vivo; settings: 30 min pretreatment
How it was run: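 Male C57BL/6J mice given test compound (10 or 25 mgkg−1) or vehicle i.p. in 10% DMSO, 30 min before testing. 5 min habituation to 70 dB background noise, then six startle-alone trials. Ten blocks of randomized null, 120 dB startle, prepulse (4/8/12 dB above background)+startle, and prepulse-alone trials. PPI = [1−(prepulse+startle)/startle amplitude]×100%. n=8–14 per group; repeated-measures ANOVA.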

ClockΔ19 mutant mice = test: Locomotor activity in CLOCK mutant mice; type: in vivo; settings: 12.5 mgkg^−1 i.p. once a day for five days, 2 h recording
CYP1A2 = molecular target: T1, CYP1A2 (Homo sapiens, UniProt P05177); test: Cytochrome P450 inhibition; type: in vitro ADME; settings: up to 10 μM of 3a
T1 sequence (P05177 1-516): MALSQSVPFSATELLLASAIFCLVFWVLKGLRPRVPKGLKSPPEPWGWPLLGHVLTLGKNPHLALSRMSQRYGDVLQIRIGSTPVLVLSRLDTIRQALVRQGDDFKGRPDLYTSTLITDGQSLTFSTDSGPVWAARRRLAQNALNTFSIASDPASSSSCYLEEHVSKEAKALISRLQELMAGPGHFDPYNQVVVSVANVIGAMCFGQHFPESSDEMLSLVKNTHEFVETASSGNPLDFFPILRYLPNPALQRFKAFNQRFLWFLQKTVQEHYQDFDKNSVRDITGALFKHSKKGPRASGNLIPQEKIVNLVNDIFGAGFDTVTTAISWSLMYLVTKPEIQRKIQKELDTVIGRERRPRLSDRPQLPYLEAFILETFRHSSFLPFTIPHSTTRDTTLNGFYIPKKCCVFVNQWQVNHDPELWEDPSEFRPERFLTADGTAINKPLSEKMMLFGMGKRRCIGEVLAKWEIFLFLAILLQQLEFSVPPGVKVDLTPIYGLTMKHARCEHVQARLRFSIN

CYP2B6 = molecular target: T2, CYP2B6 (Homo sapiens, UniProt P20813); test: Cytochrome P450 inhibition; type: in vitro ADME; settings: up to 10 μM of 3a
T2 sequence (P20813 1-491): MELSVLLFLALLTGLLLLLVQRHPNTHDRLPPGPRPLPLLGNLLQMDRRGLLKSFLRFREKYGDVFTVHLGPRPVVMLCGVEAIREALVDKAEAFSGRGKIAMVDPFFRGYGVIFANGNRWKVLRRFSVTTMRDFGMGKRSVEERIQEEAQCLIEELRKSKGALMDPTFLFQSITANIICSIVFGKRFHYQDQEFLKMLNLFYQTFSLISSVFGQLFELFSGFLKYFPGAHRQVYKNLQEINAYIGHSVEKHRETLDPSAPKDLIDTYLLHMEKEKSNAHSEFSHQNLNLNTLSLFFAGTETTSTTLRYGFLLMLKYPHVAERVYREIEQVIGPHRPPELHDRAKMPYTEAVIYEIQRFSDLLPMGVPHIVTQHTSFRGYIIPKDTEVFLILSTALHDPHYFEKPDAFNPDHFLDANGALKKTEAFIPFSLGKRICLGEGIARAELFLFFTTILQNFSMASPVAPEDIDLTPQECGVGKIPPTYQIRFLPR

CYP2C9 = CYP2C9 (Homo sapiens, UniProt P11712); test: Cytochrome P450 inhibition; type: in vitro ADME; settings: up to 10 μM of 3a
CYP2C19 = CYP2C19 (Homo sapiens, UniProt P33261); test: Cytochrome P450 inhibition; type: in vitro ADME; settings: up to 10 μM of 3a
CYP2D6 = CYP2D6 (Homo sapiens, UniProt P10635); test: Cytochrome P450 inhibition; type: in vitro ADME; settings: up to 10 μM of 3a
CYP3A4 = CYP3A4 (Homo sapiens, UniProt P08684); test: Cytochrome P450 inhibition; type: in vitro ADME; settings: up to 10 μM of 3a
[3] = Human liver microsomal stability; type: in vitro ADME; settings: 60 min, 1 and 10 μM
[4] = Mouse liver microsomal stability; type: in vitro ADME; settings: 60 min, 1 and 10 μM
[5] = Aqueous solubility, HPLC-based method; type: physicochemical
[6] = primed substrate 20 μm, 10 μm ATP, tested at Reaction Biology Inc.

Chain of human GSK-3β (P49841 whole entry): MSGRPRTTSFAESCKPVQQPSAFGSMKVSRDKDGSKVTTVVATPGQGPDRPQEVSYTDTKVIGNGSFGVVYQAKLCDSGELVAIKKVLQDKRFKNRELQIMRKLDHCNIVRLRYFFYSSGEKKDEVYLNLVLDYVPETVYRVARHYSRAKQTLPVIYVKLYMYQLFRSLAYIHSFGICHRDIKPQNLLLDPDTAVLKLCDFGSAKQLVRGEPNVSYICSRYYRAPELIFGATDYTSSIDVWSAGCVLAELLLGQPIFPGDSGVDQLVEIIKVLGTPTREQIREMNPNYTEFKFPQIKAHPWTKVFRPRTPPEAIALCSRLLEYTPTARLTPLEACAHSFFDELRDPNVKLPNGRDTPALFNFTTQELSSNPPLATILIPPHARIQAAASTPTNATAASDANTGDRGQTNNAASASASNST
Chain of CYP2C19 (P33261 whole entry): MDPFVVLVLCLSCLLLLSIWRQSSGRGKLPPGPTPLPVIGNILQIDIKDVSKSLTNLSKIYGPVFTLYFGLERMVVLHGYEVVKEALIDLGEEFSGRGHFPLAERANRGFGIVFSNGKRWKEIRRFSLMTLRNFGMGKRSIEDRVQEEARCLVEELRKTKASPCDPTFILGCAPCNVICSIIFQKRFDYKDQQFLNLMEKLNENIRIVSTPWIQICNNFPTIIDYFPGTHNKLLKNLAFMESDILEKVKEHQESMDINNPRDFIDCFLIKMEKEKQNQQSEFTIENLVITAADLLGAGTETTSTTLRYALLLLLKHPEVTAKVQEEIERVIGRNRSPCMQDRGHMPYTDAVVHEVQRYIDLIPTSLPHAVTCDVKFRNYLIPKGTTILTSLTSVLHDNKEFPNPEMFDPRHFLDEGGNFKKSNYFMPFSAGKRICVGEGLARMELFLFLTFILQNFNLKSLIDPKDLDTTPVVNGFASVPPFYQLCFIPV
Chain of CYP2D6 (P10635 whole entry): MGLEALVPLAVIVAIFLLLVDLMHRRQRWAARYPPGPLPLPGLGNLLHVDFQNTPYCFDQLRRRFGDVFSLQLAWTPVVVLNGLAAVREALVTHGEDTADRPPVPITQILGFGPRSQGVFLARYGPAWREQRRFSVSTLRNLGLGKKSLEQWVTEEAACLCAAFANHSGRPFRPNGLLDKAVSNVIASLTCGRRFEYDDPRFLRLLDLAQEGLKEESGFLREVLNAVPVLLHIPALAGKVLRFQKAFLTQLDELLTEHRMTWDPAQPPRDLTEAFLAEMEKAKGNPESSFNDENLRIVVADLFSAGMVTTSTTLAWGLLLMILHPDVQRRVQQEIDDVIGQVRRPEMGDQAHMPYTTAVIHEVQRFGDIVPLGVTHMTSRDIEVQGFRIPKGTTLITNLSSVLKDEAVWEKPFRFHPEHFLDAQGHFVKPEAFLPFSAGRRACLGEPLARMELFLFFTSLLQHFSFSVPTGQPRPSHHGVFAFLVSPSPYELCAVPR
Chain of CYP2C9 (P11712 whole entry): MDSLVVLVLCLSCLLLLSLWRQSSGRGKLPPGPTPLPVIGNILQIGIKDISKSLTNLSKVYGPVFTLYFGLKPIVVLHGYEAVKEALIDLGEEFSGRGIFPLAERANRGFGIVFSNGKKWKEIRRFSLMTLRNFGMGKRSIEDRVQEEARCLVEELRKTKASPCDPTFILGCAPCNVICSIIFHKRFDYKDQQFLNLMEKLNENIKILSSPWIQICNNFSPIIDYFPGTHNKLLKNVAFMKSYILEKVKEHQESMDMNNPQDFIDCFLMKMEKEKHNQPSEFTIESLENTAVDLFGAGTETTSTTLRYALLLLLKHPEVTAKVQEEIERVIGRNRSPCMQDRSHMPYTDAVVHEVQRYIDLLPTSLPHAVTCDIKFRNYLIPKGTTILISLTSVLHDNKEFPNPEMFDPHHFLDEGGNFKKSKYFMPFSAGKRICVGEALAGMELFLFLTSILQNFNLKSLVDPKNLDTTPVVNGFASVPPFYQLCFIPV
Chain of CYP3A4 (P08684 whole entry): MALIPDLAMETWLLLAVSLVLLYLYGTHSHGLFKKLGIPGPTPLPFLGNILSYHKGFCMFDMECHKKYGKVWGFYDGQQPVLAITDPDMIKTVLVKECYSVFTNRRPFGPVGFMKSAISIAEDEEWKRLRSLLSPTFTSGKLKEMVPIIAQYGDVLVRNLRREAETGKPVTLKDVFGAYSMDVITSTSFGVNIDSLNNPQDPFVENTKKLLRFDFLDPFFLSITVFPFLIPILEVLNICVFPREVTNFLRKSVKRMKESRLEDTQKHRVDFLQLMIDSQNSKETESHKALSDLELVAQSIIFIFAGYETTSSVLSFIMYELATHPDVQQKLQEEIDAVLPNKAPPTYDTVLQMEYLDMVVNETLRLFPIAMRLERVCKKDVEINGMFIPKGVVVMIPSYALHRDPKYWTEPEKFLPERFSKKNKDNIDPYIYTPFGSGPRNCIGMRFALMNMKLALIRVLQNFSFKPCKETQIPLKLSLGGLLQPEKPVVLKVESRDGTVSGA

IC50 (human GSK-3β): 55 ± 2 nM
SMILES: NCC(=O)N1CCC(n2cc(C3=C(c4coc5ccccc45)C(=O)NC3=O)c3ccccc32)CC1 [Compound 3p, 3-{1-[1-(2-Amino-acetyl)-piperidin-4-yl]-1H-indol-3-yl}-4-benzofuran-3-yl-pyrrole-2,5-dione]

IC50 (human GSK-3β): 25 ± 2 nM
SMILES: Cc1nonc1C(=O)N1CCC(n2cc(C3=C(c4coc5ccccc45)C(=O)NC3=O)c3ccccc32)CC1 [Compound 3q, 3-Benzofuran-3-yl-4-{1-[1-(4-methyl-furazan-3-carbonyl)-piperidin-4-yl]-1H-indol-3-yl}-pyrrole-2,5-dione]

IC50 (human GSK-3β): 629 ± 32 nM
SMILES: COc1ccc2c(C3=C(c4cn(C5CCNCC5)c5ccccc45)C(=O)NC3=O)coc2c1 [Compound 3b, 3-(6-Methoxy-benzofuran-3-yl)-4-(1-piperidin-4-yl-1H-indol-3-yl)-pyrrole-2,5-dione]

SMILES: O=C1NC(=O)C(c2cn(C3CCN(Cc4ccccn4)CC3)c3ccccc23)=C1c1coc2ccccc12 [Compound 3i, 3-Benzofuran-3-yl-4-[1-(1-pyridin-2-ylmethyl-piperidin-4-yl)-1H-indol-3-yl]-pyrrole-2,5-dione]
IC50 (human GSK-3β): 110 ± 4 nM

IC50 (human GSK-3β): 155 ± 2 nM
SMILES: CN1CCC(n2cc(C3=C(c4coc5ccccc45)C(=O)NC3=O)c3ccccc32)CC1 [Compound 3h, 3-Benzofuran-3-yl-4-[1-(1-methyl-piperidin-4-yl)-1H-indol-3-yl]-pyrrole-2,5-dione]

IC50 (human GSK-3β): 4 ± 1 nM
SMILES: O=C1NC(=O)C(c2cn(C3CCN(C(=O)c4cnccn4)CC3)c3ccccc23)=C1c1coc2ccccc12 [Compound 3o, 3-Benzofuran-3-yl-4-{1-[1-(pyrazine-2-carbonyl)-piperidin-4-yl]-1H-indol-3-yl}-pyrrole-2,5-dione]

IC50 (human GSK-3β): 28 ± 4 nM
SMILES: COc1cccc2c(C3=C(c4cn(C5CCNCC5)c5ccc(F)cc45)C(=O)NC3=O)coc12 [Compound 3g, 3-(5-Fluoro-1-piperidin-4-yl-1H-indol-3-yl)-4-(7-methoxy-benzo-furan-3-yl)-pyrrole-2,5-dione]

IC50 (human GSK-3β): 8 ± 2 nM
SMILES: O=C1NC(=O)C(c2cn(C3CCN(C(=O)c4cccnc4)CC3)c3ccccc23)=C1c1coc2ccccc12 [Compound 3m, 3-Benzofuran-3-yl-4-{1-[1-(pyridine-3-carbonyl)-piperidin-4-yl]-1H-indol-3-yl}-pyrrole-2,5-dione]

IC50 (human GSK-3β): 6 ± 1 nM
SMILES: O=C1NC(=O)C(c2cn(C3CCN(C(=O)c4ccccn4)CC3)c3ccccc23)=C1c1coc2ccccc12 [Compound 3l, 3-Benzofuran-3-yl-4-{1-[1-(pyridine-2-carbonyl)-piperidin-4-yl]-1H-indol-3-yl}-pyrrole-2,5-dione]

IC50 (human GSK-3β; [6]): 272 ± 27 nM
SMILES: O=C1NC(=O)C(c2cn(C3CCNCC3)c3ccc(Cl)cc23)=C1c1coc2ccccc12 [Compound 3e, 3-Benzofuran-3-yl-4-(5-chloro-1-piperidin-4-yl-1H-indol-3-yl)-pyr-role-2,5-dione]

IC50 (human GSK-3β): 134 ± 5 nM
SMILES: COc1cccc2c(C3=C(c4cn(C5CCNCC5)c5ccccc45)C(=O)NC3=O)coc12 [Compound 3c, 3-(7-Methoxy-benzofuran-3-yl)-4-(1-piperidin-4-yl-1H-indol-3-yl)-pyrrole-2,5-dione]

IC50 (human GSK-3β): 10 ± 2 nM
SMILES: O=C1NC(=O)C(c2cn(C3CCN(C(=O)N4CCOCC4)CC3)c3ccccc23)=C1c1coc2ccccc12 [Compound 3k, 3-Benzofuran-3-yl-4-{1-[1-(morpholine-4-carbonyl)-piperidin-4-yl]-1H-indol-3-yl}-pyrrole-2,5-dione]

IC50 (human GSK-3β; [6]): 30 ± 4 nM
SMILES: O=C1NC(=O)C(c2cn(C3CCNCC3)c3ccc(F)cc23)=C1c1coc2ccccc12 [Compound 3d, 3-Benzofuran-3-yl-4-(5-fluoro-1-piperidin-4-yl-1H-indol-3-yl)-pyr-role-2,5-dione]

IC50 (human GSK-3β): 4 ± 1 nM
SMILES: O=C1NC(=O)C(c2cn(C3CCN(C(=O)c4ccncc4)CC3)c3ccccc23)=C1c1coc2ccccc12 [Compound 3n, 3-Benzofuran-3-yl-4-{1-[1-(pyridine-4-carbonyl)-piperidin-4-yl]-1H-indol-3-yl}-pyrrole-2,5-dione]

IC50 (human GSK-3β; [6]): 684 ± 17 nM
SMILES: O=C1NC(=O)C(c2cn(C3CCNCC3)c3ccc(Br)cc23)=C1c1coc2ccccc12 [3 f, 3-Benzofuran-3-yl-4-(5-bromo-1-piperidin-4-yl-1H-indol-3-yl)-pyr-role-2,5-dione]

SMILES: O=C1NC(=O)C(c2cn(C3CCN(Cc4ccncc4)CC3)c3ccccc23)=C1c1coc2ccccc12 [Compound 3j, 3-Benzofuran-3-yl-4-[1-(1-pyridin-4-ylmethyl-piperidin-4-yl)-1H-indol-3-yl]-pyrrole-2,5-dione]
IC50 (human GSK-3β): 65 ± 4 nM

SMILES: O=C1NC(=O)C(c2cn(C3CCNCC3)c3ccccc23)=C1c1coc2ccccc12 [Compound 3a, 3-Benzofuran-3-yl-4-(1-piperidin-4-yl-1H-indol-3-yl)-pyrrole-2,5-dione]
IC50 (human GSK-3β): 67 ± 6 nM
kinase selectivity (15 kinases): reasonably selective amongst other kinases with the exception of PKA and PKC-b2
activity in the Amph/CDP assay (C57BL/6J male mice [1]; 3 mgkg^−1 i.p., 5 min pretreatment): not active
baseline locomotor activity (C57BL/6J male mice [1]; doses higher than 10 mgkg^−1): reductions in baseline locomotor activity
prepulse inhibition (PPI) (C57BL/6J male mice [2]; 10 mgkg^−1 i.p.): not active
prepulse inhibition (PPI) (C57BL/6J male mice [2]; 25 mgkg^−1 i.p.): enhanced PPI
locomotor hyperactivity in response to novelty (beam breaks) (ClockΔ19 mutant mice): attenuation of the locomotor hyperactivity
CYP1A2 inhibition (CYP1A2): ≤ 30%
CYP2B6 inhibition (CYP2B6): ≤ 30%
CYP2C9 inhibition (CYP2C9): ≤ 30%
CYP2C19 inhibition (CYP2C19): ≤ 30%
CYP2D6 inhibition (CYP2D6): ≤ 30%
CYP3A4 inhibition (CYP3A4): ≤ 30%
compound remained after incubation with liver microsomes [3]: more than 83%
compound remained after incubation with liver microsomes [4]: more than 83%
aqueous solubility [5]: 196 mgL^−1
